Experimental findings from ChEMBL document CHEMBL4346653, “A2B Adenosine Receptor Antagonists with Picomolar Potency” (J Med Chem, 2019) are described below.

The target of assay [1] is Adenosine receptor A2a (Mus musculus, UniProt Q60613). The assay is described as follows: Displacement of [3H]MSX-2 from recombinant mouse A2A adenosine receptor expressed in CHO cell membranes measured after 60 mins by liquid scintillation counting method. For orientation: Loss of bound radioactivity is the signal in a displacement assay; it reports binding, not function.
Chain of Adenosine receptor A2a (Mus musculus, UniProt Q60613) (Q60613 whole entry): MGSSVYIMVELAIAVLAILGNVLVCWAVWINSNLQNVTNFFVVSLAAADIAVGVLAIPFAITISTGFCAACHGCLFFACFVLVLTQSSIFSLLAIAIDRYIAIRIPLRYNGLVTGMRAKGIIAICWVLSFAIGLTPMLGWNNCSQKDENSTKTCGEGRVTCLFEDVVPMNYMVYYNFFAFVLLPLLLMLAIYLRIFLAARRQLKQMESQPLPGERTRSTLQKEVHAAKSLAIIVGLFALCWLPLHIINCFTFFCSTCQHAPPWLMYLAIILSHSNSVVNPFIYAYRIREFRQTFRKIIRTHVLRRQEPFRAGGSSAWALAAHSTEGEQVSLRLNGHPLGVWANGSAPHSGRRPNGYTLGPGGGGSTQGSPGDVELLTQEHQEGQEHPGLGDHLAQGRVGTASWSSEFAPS

For assay [2], the target named is T1, Adenosine receptor A3 (Rattus norvegicus, UniProt P28647).
T1 sequence (P28647 whole entry): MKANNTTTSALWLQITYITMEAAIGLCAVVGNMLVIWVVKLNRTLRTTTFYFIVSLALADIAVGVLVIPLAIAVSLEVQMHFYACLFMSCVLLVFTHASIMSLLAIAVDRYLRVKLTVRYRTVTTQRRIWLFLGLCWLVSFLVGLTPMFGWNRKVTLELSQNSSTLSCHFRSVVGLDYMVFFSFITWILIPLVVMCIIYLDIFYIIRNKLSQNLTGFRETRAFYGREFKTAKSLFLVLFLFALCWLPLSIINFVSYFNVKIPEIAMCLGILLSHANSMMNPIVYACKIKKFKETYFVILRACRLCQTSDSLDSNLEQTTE
The assay can be described thus: Binding affinity to rat A3 adenosine receptor.

The target of assay [3] is T2, Adenosine receptor A2b (Mus musculus, UniProt Q60614).
T2 sequence (Q60614 whole entry): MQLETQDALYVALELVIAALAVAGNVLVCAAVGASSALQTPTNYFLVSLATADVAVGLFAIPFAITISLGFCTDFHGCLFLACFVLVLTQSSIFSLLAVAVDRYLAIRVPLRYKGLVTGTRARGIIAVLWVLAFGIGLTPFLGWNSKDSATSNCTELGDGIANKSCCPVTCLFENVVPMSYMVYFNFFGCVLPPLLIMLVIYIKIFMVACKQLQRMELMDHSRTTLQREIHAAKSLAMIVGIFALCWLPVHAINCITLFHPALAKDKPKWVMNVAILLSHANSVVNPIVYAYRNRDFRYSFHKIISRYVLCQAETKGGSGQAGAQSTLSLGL
The assay is described as follows: Displacement of [3H]PSB-603 from recombinant mouse A2B adenosine receptor expressed in CHO cell membranes measured after 75 mins by liquid scintillation counting method.

Assay [4] deals with T3, Adenosine receptor A3 (Mus musculus, UniProt Q61618).
T3 sequence (Q61618 whole entry): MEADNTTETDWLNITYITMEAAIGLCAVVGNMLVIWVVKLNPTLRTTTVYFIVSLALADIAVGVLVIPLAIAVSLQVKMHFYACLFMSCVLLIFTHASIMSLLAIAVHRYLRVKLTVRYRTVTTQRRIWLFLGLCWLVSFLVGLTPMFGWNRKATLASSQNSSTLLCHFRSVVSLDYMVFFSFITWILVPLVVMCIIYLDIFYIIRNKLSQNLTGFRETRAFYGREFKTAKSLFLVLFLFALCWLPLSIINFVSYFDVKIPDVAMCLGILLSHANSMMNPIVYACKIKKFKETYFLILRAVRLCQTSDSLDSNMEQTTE
The assay is described as follows: Displacement of [3H]NECA from recombinant mouse A3 adenosine receptor expressed in CHO cell membranes measured after 180 mins by liquid scintillation counting method.

For assay [5], the target named is T4, Adenosine receptor A1 (Mus musculus, UniProt Q60612).
T4 sequence (Q60612 whole entry): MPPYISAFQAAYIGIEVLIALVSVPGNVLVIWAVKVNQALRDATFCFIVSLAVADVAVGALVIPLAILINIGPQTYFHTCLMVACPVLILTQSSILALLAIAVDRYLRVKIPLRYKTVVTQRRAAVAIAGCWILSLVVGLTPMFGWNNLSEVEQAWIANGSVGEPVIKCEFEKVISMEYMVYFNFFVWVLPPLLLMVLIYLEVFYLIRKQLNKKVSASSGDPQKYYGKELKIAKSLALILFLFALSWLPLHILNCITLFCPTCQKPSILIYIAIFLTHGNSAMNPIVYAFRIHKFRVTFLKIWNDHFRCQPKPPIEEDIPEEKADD
The assay is described as follows: Displacement of [3H]CCPA from recombinant mouse A1 adenosine receptor expressed in CHO cell membranes measured after 60 mins by liquid scintillation counting method.

Assay [6] deals with T4, Adenosine receptor A1. The assay is described as follows: Displacement of [3H]DPCPX from recombinant mouse A1 adenosine receptor expressed in CHO cell membranes measured after 60 mins by liquid scintillation counting method.
The target in assay [7] is T5, Adenosine receptor A2b (Rattus norvegicus, UniProt P29276).
T5 sequence (P29276 whole entry): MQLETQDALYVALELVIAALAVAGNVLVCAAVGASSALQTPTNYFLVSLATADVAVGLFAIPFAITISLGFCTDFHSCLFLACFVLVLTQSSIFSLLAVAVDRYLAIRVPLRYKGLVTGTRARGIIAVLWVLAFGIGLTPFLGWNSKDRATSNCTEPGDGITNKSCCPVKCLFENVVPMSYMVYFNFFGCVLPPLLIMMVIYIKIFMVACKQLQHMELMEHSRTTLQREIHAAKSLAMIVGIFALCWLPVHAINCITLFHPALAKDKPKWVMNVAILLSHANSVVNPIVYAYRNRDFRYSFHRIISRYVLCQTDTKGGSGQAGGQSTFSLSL
The assay can be described thus: Displacement of [3H]PSB-603 from recombinant rat A2B adenosine receptor expressed in CHO cell membranes measured after 75 mins by liquid scintillation counting method.

Assay [8] has as its target T6, Adenosine receptor A2a (Homo sapiens, UniProt P29274). The assay is described as follows: Displacement of [3H]MSX-2 from recombinant human A2A adenosine receptor expressed in CHO cell membranes measured after 60 mins by liquid scintillation counting method. A digest of the protocol:
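Human A2A receptor binding against [3H]MSX-2, n = 3. Ki values (± SEM, nM) come from concentration-inhibition curves. Some Ki values are marked as derived from an extrapolated curve.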

In assay [9] the target is T6, Adenosine receptor A2a. The assay is described as follows: Displacement of [3H]ZM241385 from recombinant human A2A adenosine receptor expressed in CHO cell membranes measured after 60 mins by topcount scintillation counting method.
The target in assay [10] is T7, Adenosine receptor A1 (Homo sapiens, UniProt P30542).
T7 sequence (P30542 whole entry): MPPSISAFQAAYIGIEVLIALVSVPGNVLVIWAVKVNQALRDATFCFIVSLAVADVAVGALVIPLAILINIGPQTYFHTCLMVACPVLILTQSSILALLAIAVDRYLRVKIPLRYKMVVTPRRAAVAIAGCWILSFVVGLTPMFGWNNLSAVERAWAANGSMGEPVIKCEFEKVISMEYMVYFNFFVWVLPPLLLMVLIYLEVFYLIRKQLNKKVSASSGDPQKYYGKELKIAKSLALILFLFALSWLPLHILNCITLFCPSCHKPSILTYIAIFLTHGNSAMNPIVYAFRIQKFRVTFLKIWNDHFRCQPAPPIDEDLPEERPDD
The assay can be described thus: Displacement of [3H]DPCPX from recombinant human A1 adenosine receptor expressed in CHO cell membranes measured after 120 mins by topcount scintillation counting method.

Assay [11] concerns the target T8, Adenosine receptor A3 (Homo sapiens, UniProt P0DMS8).
T8 sequence (P0DMS8 whole entry): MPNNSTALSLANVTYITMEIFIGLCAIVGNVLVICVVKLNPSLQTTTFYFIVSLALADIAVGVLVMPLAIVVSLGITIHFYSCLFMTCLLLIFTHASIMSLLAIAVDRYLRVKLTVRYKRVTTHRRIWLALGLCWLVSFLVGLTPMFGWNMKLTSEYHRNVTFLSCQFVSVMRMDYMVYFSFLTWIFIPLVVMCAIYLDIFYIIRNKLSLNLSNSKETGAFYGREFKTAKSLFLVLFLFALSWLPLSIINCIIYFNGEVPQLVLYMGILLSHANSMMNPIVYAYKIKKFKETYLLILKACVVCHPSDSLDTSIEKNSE
The assay can be described thus: Displacement of [3H]MRE3008-F20 from recombinant human A3 adenosine receptor expressed in CHO cell membranes measured after 120 mins by topcount scintillation counting method.

Assay [12] addresses T9, Adenosine receptor A2b (Homo sapiens, UniProt P29275).
T9 sequence (P29275 whole entry): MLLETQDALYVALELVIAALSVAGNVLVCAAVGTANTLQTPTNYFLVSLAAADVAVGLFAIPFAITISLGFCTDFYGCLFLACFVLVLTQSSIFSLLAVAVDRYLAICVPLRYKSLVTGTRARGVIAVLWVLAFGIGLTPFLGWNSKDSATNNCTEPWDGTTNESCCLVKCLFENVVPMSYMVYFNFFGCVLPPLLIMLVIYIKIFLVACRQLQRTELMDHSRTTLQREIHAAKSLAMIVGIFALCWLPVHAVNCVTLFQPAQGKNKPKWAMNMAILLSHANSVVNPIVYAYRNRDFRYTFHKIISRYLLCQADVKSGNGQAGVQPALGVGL
The assay can be described thus: Displacement of [3H]DPCPX from recombinant human A2B adenosine receptor expressed in HEK293 cell membranes measured after 60 mins by topcount scintillation counting method.

T6 sequence (P29274 whole entry): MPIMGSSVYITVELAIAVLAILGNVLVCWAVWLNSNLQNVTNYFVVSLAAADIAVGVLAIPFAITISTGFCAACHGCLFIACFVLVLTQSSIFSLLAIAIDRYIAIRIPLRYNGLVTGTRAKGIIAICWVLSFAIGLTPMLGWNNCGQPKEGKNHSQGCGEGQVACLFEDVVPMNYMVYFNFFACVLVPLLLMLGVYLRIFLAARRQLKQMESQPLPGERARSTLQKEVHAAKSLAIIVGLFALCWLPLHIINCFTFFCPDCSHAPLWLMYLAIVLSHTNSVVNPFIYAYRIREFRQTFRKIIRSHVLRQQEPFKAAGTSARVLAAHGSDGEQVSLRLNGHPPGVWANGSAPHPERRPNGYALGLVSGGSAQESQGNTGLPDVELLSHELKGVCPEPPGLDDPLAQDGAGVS

Usually Ki stands for the equilibrium dissociation constant of an inhibitor or competing ligand from its target. With `CCCn1c(=O)c2[nH]c(-c3ccc(OCC(=O)Nc4ccc(C#N)cc4)cc3)nc2n(CCC)c1=O`, the Ki on Adenosine receptor A2a [1] is > 10000 nM; at Adenosine receptor A3 [2] it was > 10000 nM; at Adenosine receptor A2b [3] it was 3.12 nM; on Adenosine receptor A3 [4] it was > 10000 nM; on Adenosine receptor A1 [5], 1.45 nM.

Regarding `CCCn1c(=O)[nH]c2nc(-c3ccc(S(=O)(=O)O)cc3)[nH]c2c1=O`, the Ki at Adenosine receptor A2a [1] is > 10000 nM; on Adenosine receptor A1 [6], 591 nM; at Adenosine receptor A2b [7] it was 3140 nM; at Adenosine receptor A3 [2], > 10000 nM; at Adenosine receptor A2b [3] it was 1940 nM; on Adenosine receptor A3 [4] it was > 10000 nM. The Ki on Adenosine receptor A2a [8] is 3790 nM.

In the case of `O=C(Nc1nc2nn(CCCc3ccccc3)cc2c2nc(-c3ccco3)nn12)c1cccc2ccccc12`, the Ki at Adenosine receptor A2a [9] came to 800 nM; at Adenosine receptor A1 [10] it was 1100 nM; at Adenosine receptor A3 [11], 300 nM; at Adenosine receptor A2b [12], 20 nM.
